Kir21 inh = inhibitors of mouse Kir2.1 inward-rectifier potassium channel; P35561; HEK293-Kir2.1, FluxOR thallium flux fluorescence; hits give low values; B-score at 10 µM; 310,000 compounds, 0.85% hits; AID 1672;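 active = fluorescence ratio B-score at or below minus 3 SD of library scores, with starting-brightness B-score within 2 SD, cut at about -4.2 in these data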;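 also: channel flux triggered by added potassium and thallium sulfate stimulus; B-score of peak minus minimum fluorescence over baseline after thallium stimulus; more negative B-score means stronger Kir2.1 block with less thallium influx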
TRPC6 act = mouse TRPC6 channel activation; Q61143; HEK293-TRPC6 membrane potential dye fluorescence; hits give high values; B-score at 10 µM; 310,000 compounds, 0.13% hits;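 active = B-score of the integrated fluorescence ratio above library mean plus 3 SD, and starting fluorescence ratio within library mean plus 5 SD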;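 also: higher score means more depolarization so channel activation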
TRPC6 inh = mouse TRPC6 channel inhibition; 310,000 compounds, 1.1% hits; AID 2553; B-score at 10 µM; HEK293-TRPC6, membrane potential dye, ACh-evoked depolarization; hits give low values;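 active = B-score under library mean minus 3 SD, initial fluorescence not abnormally high, positive integrated signal ratio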;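 also: B-score derived from integrated fluorescence ratio over the kinetic read; more negative B-score means stronger inhibition of depolarization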
TRPC4 act = TRPC4 (mouse) channel activation; Q9QUQ5; 310,000 compounds, 0.49% hits; B-score at 10 µM; HEK293 TRPC4beta/mu-opioid, Fluo4 calcium fluorescence; hits give high values;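 active = B-score above 5 SD of library B-scores, and initial fluorescence ratio not above library mean plus 5 SD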;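 also: positive B-score marks a calcium rise read as TRPC4 activation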
Target sequence (Q9QUQ5 whole entry, looked up): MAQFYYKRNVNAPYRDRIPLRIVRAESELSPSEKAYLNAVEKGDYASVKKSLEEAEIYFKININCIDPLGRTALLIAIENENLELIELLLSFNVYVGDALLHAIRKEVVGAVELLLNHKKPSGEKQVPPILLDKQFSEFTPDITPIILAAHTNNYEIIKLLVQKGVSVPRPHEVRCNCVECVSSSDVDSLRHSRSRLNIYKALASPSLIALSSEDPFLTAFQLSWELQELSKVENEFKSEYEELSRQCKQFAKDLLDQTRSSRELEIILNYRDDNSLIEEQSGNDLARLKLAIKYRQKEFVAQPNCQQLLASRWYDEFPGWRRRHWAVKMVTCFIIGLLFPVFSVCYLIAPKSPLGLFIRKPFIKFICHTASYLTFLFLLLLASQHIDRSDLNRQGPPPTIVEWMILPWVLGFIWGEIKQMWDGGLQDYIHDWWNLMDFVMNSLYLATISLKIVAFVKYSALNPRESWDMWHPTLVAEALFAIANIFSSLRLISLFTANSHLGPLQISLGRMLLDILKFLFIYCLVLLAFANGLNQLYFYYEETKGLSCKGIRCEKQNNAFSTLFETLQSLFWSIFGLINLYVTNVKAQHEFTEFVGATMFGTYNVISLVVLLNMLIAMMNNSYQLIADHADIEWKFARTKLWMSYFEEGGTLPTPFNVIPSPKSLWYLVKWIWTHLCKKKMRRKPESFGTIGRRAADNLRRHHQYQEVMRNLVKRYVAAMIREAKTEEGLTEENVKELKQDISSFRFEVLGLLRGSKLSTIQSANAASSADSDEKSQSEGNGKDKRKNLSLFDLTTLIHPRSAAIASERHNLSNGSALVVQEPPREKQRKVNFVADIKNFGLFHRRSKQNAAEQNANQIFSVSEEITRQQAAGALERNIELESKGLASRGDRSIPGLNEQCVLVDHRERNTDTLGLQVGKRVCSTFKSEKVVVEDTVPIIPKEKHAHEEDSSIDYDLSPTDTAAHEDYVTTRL
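Material: HEK293 stable line with TRPC4beta plus mu-opioid receptor; technique: Fluo4 calcium-sensitive dye fluorescence, kinetic, 1 Hz baseline; timing: Fluo4 dye loading 45 min at room temperature, 110 s recording; controls: assay buffer as low control, maximal DAMGO as high control; read-out: integrated baseline-normalised fluorescence ratio, converted to per-well B score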
TRPC4 inh = TRPC4 (mouse) channel inhibition; 300,000 compounds, 0.39% hits; HEK293 TRPC4beta/mu-opioid, DAMGO-evoked Fluo4 calcium flux; hits give low values; B-score at 10 µM; AID 2247;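 active = B-score over 3 SD under the library average, no early fluorescence shift, positive overall ratio signal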
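test system = HEK293 cells with stable TRPC4beta plus mu-opioid receptor expression | detection = Fluo4 Ca2+ flux fluorescence | read-out = integrated fluorescence ratio relative to baseline, converted to per-well B score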
TRPC4 PAM = allosterically enhances the mouse TRPC4 cation channel. B-score at 10 µM. 310,000 compounds, 0.42% hits. Q9QUQ5. HEK293 TRPC4beta/mu-opioid, DAMGO EC20, Fluo-4 Ca2+ flux; hits give high values;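 active = B-score of calcium response area above 5 SD of library B-scores, with initial fluorescence ratio within 5 SD of library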
TRPC4 sel inh 2 = second selectivity test of TRPC6 inhibitors: effect on mouse TRPC4. 920 compounds, 42% hits. shares compounds with TRPC6 inh. inhibition, % at 10 µM. HEK293 TRPC4/MOR, membrane potential dye fluorescence; channel activated by saturating DAMGO dose;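 active = compounds whose fluorescence signal differed from control wells by over 3 SD, either direction, in both duplicate plates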
TRPC4 spec = mouse TRPC4 off-target activity of TRPC6 inhibitors. HEK293 TRPC4/mu-opioid, membrane potential fluorescence. activity change, negative = inhibition, % at 10 µM. 920 compounds, 61% hits. shares compounds with TRPC6 inh;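 active = rise or fall in signal beyond 3 SD of buffer-only wells in both replicate plates, either sign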;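 also: integrated kinetic ratio of fluorescence range over baseline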
HEK293 MPD ctr 2-1 = second counter-screen for TRPC6 inhibitors: parental HEK293 cells | signal change vs control, % at 10 µM | 920 compounds, 31% hits | shares compounds with TRPC6 inh | parental HEK293 membrane potential dye fluorescence; maximal acetylcholine challenge after compound addition | AID 2779;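 active = membrane potential signal moving either way by over 3 SD of the maximum-effect control, in both duplicate plates, meaning non-specific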
HEK293 MPD ctr-1 = checks TRPC6 inhibitor effects in parental HEK293 cells | shares compounds with TRPC6 inh | parental HEK293 membrane potential dye fluorescence | membrane potential signal change, % at 10 µM | 920 compounds, 60% hits;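 active = membrane potential signal shifting up or down by more than 3 SD of buffer-only wells, on both duplicate plates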
HEK293 MPD ctr-2 = checks TRPC6 modulator effects in parental HEK293 cells; shares compounds with TRPC6 inh; membrane potential dye fluorescence; membrane potential signal change, % at 10 µM; 2,400 compounds, 51% hits; AID 488924;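 active = membrane potential signal moves up or down beyond 5 SD from buffer-only wells, on both duplicate plates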
HEK293 MPD ctr 2-2 = second counter-screen for TRPC6 modulators: effect in parental HEK293 cells | membrane potential dye fluorescence; after compound, maximal acetylcholine stimulation | shares compounds with TRPC6 inh | inhibition, % at 10 µM | 2,400 compounds, 14% hits;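 active = membrane potential signal drops by more than 5 SD from the mean control signal, in both duplicate plates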
TRPC4 ctr mod = tests whether TRPC6 modulators also affect mouse TRPC4; shares compounds with TRPC6 inh; percent change from control (negative = decrease, positive = increase), % at 10 µM; AID 488927; 2,400 compounds, 69% hits; HEK293 TRPC4/mu-opioid, membrane potential fluorescence;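 active = membrane potential signal moved up or down beyond 5 SD of buffer control wells, in both duplicate plates, actives on both sides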
TRPC4 ctr inh 2 = second selectivity test of TRPC6 modulators against mouse TRPC4; 2,400 compounds, 55% hits; HEK293 TRPC4/mu-opioid, membrane potential dye fluorescence; stimulated with maximal-effect DAMGO; AID 488928; inhibition, % at 10 µM; shares compounds with TRPC6 inh;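 active = drop in membrane potential signal beyond 5 SD of the control wells in both duplicate plates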;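 also: TRPC4 counter screen for TRPC6 hits run under conditions tuned for TRPC6 not TRPC4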
TRPC6 block conf = mouse TRPC6 inhibitor confirmation. inhibition, % at 10 µM. HEK293-TRPC6, membrane potential dye, ACh-evoked depolarization. 3,300 compounds, 43% hits. shares compounds with TRPC6 inh;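 active = fluorescence ratio falls more than 5 SD below the full-stimulation control mean, in both duplicate runs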;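 also: integrated fluorescence ratio of peak minus minimum over baseline after agonist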
TRPC6 act conf = mouse TRPC6 activator confirmation | shares compounds with TRPC6 inh | HEK293-TRPC6 membrane potential dye fluorescence, FDSS | activation, % at 10 µM | 2,800 compounds, 11% hits;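 active = ratio signal rise beyond 5 SD above unstimulated control wells' mean, seen in both duplicate runs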
Of the large screens only hits and unclear results are named; the others gave an inactive call (follow-up assays come after a bar, where shown). Hits are enriched below; roughly 3% of the tested compounds scored in any of these assays.

Clc1ccccc1CNCC1CCCO1 (stereo not drawn)	none
CCOC(=O)c1sc2ncnc(N3CCN(C(=O)OCC)CC3)c2c1C	none
CCOc1ccc(Cl)cc1/C=N/O	TRPC6 act 12.6, TRPC6 inh -8.71, TRPC4 inh -6 | HEK293 MPD ctr-2 103.5% | HEK293 MPD ctr 2-2 inactive | TRPC4 ctr mod 21.0% | TRPC4 ctr inh 2 41.0% | TRPC6 block conf 78.0% | TRPC6 act conf 115.0%
COCCCNC(=O)C1CCC(CNS(=O)(=O)c2ccc(C)cc2)CC1 (stereo not drawn)	TRPC6 inh -6.29 | HEK293 MPD ctr-2 99.0% | HEK293 MPD ctr 2-2 inactive | TRPC4 ctr mod 22.5% | TRPC4 ctr inh 2 inactive | TRPC6 block conf inactive | TRPC6 act conf inactive
O=C(OCCN1CCCC1)C1(c2ccccc2)CCCC1	TRPC6 inh -8 | TRPC4 sel inh 2 inactive | TRPC4 spec 9.8% | HEK293 MPD ctr 2-1 15.5% | HEK293 MPD ctr-1 12.6% | TRPC6 block conf 63.6%
N#Cc1ccc(C2=NC(C(F)(F)F)(C(F)(F)F)c3c(n(Cc4ccco4)c(=O)[nH]c3=O)N2)cc1	TRPC6 inh -8.3 | TRPC4 sel inh 2 inactive | TRPC4 spec -12% | HEK293 MPD ctr 2-1 inactive | HEK293 MPD ctr-1 -128% | TRPC6 block conf inactive | TRPC6 act conf inactive
CCOC(=O)c1ccc(NC(=S)N2CCC(O)CC2)cc1	none
CCC(C)n1c(=N)c(C#N)cc2c(=O)n3cc(C)ccc3nc21 (stereo not drawn)	TRPC6 inh -6.9 | HEK293 MPD ctr-2 inactive | HEK293 MPD ctr 2-2 inactive | TRPC4 ctr mod inactive | TRPC4 ctr inh 2 inactive | TRPC6 block conf inactive | TRPC6 act conf inactive
Cc1cc(N2CCN(C)CC2)nc2ccc(NC(=S)NCCCN3CCc4ccccc4C3)cc12	none
CCOc1ccc(NC(C)c2cc(Cl)ccc2O)cc1 (stereo not drawn)	TRPC6 inh -5.19 | HEK293 MPD ctr-2 inactive | HEK293 MPD ctr 2-2 inactive | TRPC4 ctr mod -15.0% | TRPC4 ctr inh 2 37.5% | TRPC6 block conf inactive | TRPC6 act conf inactive
CC(O)CNCCNCc1c(OCc2ccccc2)ccc2ccccc12 (stereo not drawn)	TRPC6 inh -7.9 | TRPC4 sel inh 2 28% | TRPC4 spec -9.5% | HEK293 MPD ctr 2-1 inactive | HEK293 MPD ctr-1 inactive | TRPC6 block conf 66% | TRPC6 act conf inactive
COc1cc2c(cc1OC)-c1c(OC)c(OC)cc3ccnc(c13)C2=O	TRPC6 inh -7.86 | TRPC4 sel inh 2 63.0% | TRPC4 spec -26.2% | HEK293 MPD ctr 2-1 -58.0% | HEK293 MPD ctr-1 -425.5% | TRPC6 block conf 53.8% | TRPC6 act conf inactive
Cc1ccc(-c2csc(NC(=O)CSc3nc(C)cc(=O)[nH]3)n2)cc1	TRPC6 inh -7.66 | TRPC4 sel inh 2 inactive | TRPC4 spec inactive | HEK293 MPD ctr 2-1 260.5% | HEK293 MPD ctr-1 inactive | TRPC6 block conf inactive | TRPC6 act conf inactive
O=C(NCc1cc2ccccc2[nH]1)c1ccccc1F	none
COCCN1Cc2cccc(C(=O)NC(C)CCc3ccco3)c2C1=O (stereo not drawn)	none
CCCc1nn2c(=O)cc(CSCC(=O)Nc3ccccc3OC)nc2s1	none
Cc1ccc(OCC(=O)NC2CCS(=O)(=O)C2)c(C)c1 (stereo not drawn)	none
Cc1ccc(C(=O)NC(=S)Nc2ccc(CN3CCCCC3)cc2)c(C)c1	TRPC6 inh -6.32 | HEK293 MPD ctr-2 inactive | HEK293 MPD ctr 2-2 inactive | TRPC4 ctr mod inactive | TRPC4 ctr inh 2 67.5% | TRPC6 block conf 40.5%
COc1cc(NC(=O)CCN2CCN(Cc3ccccc3)CC2)cc(OC)c1	none
COCCCn1c(=NC(C)=O)c(C#N)cc2c(=O)n3cccc(C)c3nc21	TRPC6 inh -5.97 | HEK293 MPD ctr-2 -140.5% | HEK293 MPD ctr 2-2 inactive | TRPC4 ctr mod -41.5% | TRPC4 ctr inh 2 28.0% | TRPC6 block conf inactive | TRPC6 act conf inactive
O=C(c1ccncc1)N1N=C(C2CCCCC2)CC1(O)C(F)(F)F (stereo not drawn)	TRPC6 inh -5.76 | HEK293 MPD ctr-2 inactive | HEK293 MPD ctr 2-2 inactive | TRPC4 ctr mod inactive | TRPC4 ctr inh 2 inactive | TRPC6 block conf inactive | TRPC6 act conf inactive
CCOc1ccccc1OCCC(=O)OCC(=O)Nc1c(C)cc(C)cc1C	none
N#C/C(=C\c1c[nH]c2ccccc12)C(N)=O	none
Cc1ccc(OCC(O)CN2CCC(Cc3ccccc3)CC2)c(C)c1 (stereo not drawn)	Kir21 inh -4.6, TRPC6 inh -5.3 | HEK293 MPD ctr-2 448% | HEK293 MPD ctr 2-2 inactive | TRPC4 ctr mod 94% | TRPC4 ctr inh 2 81% | TRPC6 block conf 46%
CCCCOc1ccc(S(=O)(=O)NNC(=O)c2cc3ccccc3o2)cc1	TRPC6 inh -5.2 | HEK293 MPD ctr-2 inactive | HEK293 MPD ctr 2-2 inactive | TRPC4 ctr mod inactive | TRPC4 ctr inh 2 inactive | TRPC6 block conf inactive | TRPC6 act conf inactive
CCC(C)c1ccccc1NC(=O)COC(=O)c1ccc2c(c1)S(=O)(=O)c1ccccc1C2=O (stereo not drawn)	none
CCCOC(=O)CC1C(=O)NCCN1C(=O)OC(C)(C)C (stereo not drawn)	none

From PubChem BioAssay
